In ChEMBL document CHEMBL4020757, “Lathyrol and epoxylathyrol derivatives: Modulation of Cdr1p and Mdr1p drug-efflux transporters of Candida albicans in Saccharomyces cerevisiae model” (Bioorg Med Chem, 2017):
Converted amounts (≈) assume the structure as drawn.

Tests used:
Candida albicans [1] = assay: Inhibition of Candida albicans CDR1 expressed in Saccharomyces cerevisiae AD assessed as ratio of compound MIC80 in combinantion with fluconazole to compound alone MIC80 for Saccharomyces cerevisiae AD by checkerboard method
How it was run: (§1)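 Checkerboard per CLSI with 10⁴ cells of AD-CDR1, AD-MDR1 or AD1-8u⁻, grown 48 h at 30 °C. Fluconazole 4-209 μM crossed with compound 0.25-400 μM, growth read by optical density. Compound FIC is the compound MIC in combination with fluconazole divided by its MIC alone.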

Candida albicans [2] = assay: Inhibition of Candida albicans CDR1 expressed in Saccharomyces cerevisiae AD assessed as potentiation of fluconazole-induced antifungal activity against Saccharomyces cerevisiae AD by checkerboard method
How it was run: (§2)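 Checkerboard per CLSI in AD1-8u⁻ control, AD-CDR1 or AD-MDR1 cells (10⁴ cells) grown 48 h at 30 °C. Fluconazole 4-209 μM crossed with compound 0.25-400 μM. Growth read by optical density. FIC of each agent is its MIC in combination divided by its MIC alone. FICI is the sum of the fluconazole and compound FICs, with values below 0.5 taken as synergy.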

Candida albicans [3] = assay: Inhibition of Candida albicans MDR1 expressed in Saccharomyces cerevisiae AD assessed as ratio of compound MIC80 in combinantion with fluconazole to compound alone MIC80 for Saccharomyces cerevisiae AD by checkerboard method; how it was run: as §1
Saccharomyces cerevisiae [4] = assay: Antifungal activity against Saccharomyces cerevisiae AD over-expressing Candida albicans CDR1 after 48 hrs; type: functional
How it was run: (§3)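 Yeast (10⁴ cells) grown in YEPD at 30 °C for 48 h with inhibitors at 0.25-400 μM (DMSO stocks); growth read by optical density, inhibitor-free growth set as 100%. MIC80 = concentration giving 80% growth inhibition. RI = MIC80 in AD-CDR1 or AD-MDR1 divided by MIC80 in control AD1-8u⁻. Means ± SD, duplicate samples, at least three independent experiments.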

Saccharomyces cerevisiae [5] = assay: Antifungal activity against Saccharomyces cerevisiae AD over-expressing Candida albicans MDR1 after 48 hrs; type: functional; how it was run: as §3
Saccharomyces cerevisiae [6] = assay: Synergistic antifungal activity against Saccharomyces cerevisiae AD1-8u(-) assessed as ratio of compound MIC80 in combinantion with fluconazole to compound alone MIC80 by checkerboard method; type: functional; how it was run: as §1
Saccharomyces cerevisiae [7] = assay: Resistance index, ratio of MIC80 for Saccharomyces cerevisiae AD over-expressing Candida albicans MDR1 to MIC80 for Saccharomyces cerevisiae AD1-8u(-); type: functional; how it was run: as §3
Candida albicans [8] = assay: Inhibition of Candida albicans CDR1 expressed in Saccharomyces cerevisiae AD assessed as potentiation of fluconazole-induced antifungal activity against Saccharomyces cerevisiae AD by measuring fold reduction in fluconazole MIC80 by checkerboard method
How it was run: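 AD-CDR1 cells (10⁴) grown 48 h at 30 °C in a CLSI checkerboard, fluconazole 4-209 μM crossed with compound 0.25-400 μM, growth read by optical density. Fold reduction is derived from the fluconazole MIC alone versus the fluconazole MIC in combination.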

Candida albicans [9] = assay: Inhibition of Candida albicans MDR1 expressed in Saccharomyces cerevisiae AD assessed as potentiation of fluconazole-induced antifungal activity against Saccharomyces cerevisiae AD by checkerboard method; how it was run: as §2
[10] = Lipophilicity, log P of the compound; type: physicochemical; settings: octanol/water
Saccharomyces cerevisiae [11] = assay: Resistance index, ratio of MIC80 for Saccharomyces cerevisiae AD over-expressing Candida albicans CDR1 to MIC80 for Saccharomyces cerevisiae AD1-8u(-); type: functional; how it was run: as §3
Saccharomyces cerevisiae [12] = assay: Potentiation of fluconazole-induced antifungal activity against Saccharomyces cerevisiae AD1-8u(-) by checkerboard method; type: functional; how it was run: as §2
Candida albicans [13] = assay: Inhibition of Candida albicans MDR1 expressed in Saccharomyces cerevisiae AD assessed as reduction in nile red dye efflux at 70 uM after 30 mins by flow cytometry relative to control
How it was run: (§4)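 AD-CDR1 or AD-MDR1 cells grown in YEPD at 30 °C with shaking from OD600 0.1 to 0.25, then resuspended as a 5% suspension in 1:2 YEPD:water. Nile Red (final 7 μM) added with or without compound at 70 μM, 30 min at 30 °C. Cells washed twice and 10,000 cells analysed by flow cytometry. Efflux rate expressed relative to untreated control cells. Means ± SD, three independent experiments.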

Candida albicans [14] = assay: Inhibition of Candida albicans CDR1 expressed in Saccharomyces cerevisiae AD assessed as reduction in nile red dye efflux at 70 uM after 30 mins by flow cytometry relative to control; how it was run: as §4
Saccharomyces cerevisiae [15] = assay: Antifungal activity against Saccharomyces cerevisiae AD1-8u(-) after 48 hrs; type: functional
How it was run: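 S. cerevisiae AD1-8u⁻ control strain revived from glycerol stock on YEPD plates and grown in YEPD at 30 °C. 10⁴ cells exposed to compound at 0.25-400 μM for 48 h at 30 °C. Growth read as optical density, with no-inhibitor growth as 100%. MIC80 is the concentration giving 80% growth inhibition. Means ± SD of duplicates from at least three independent experiments.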

SMILES | Ratio (Candida albicans [1]) | fractional inhibitory concentration index (FICI) (Candida albicans [2]) | Ratio (Candida albicans [3]) | MIC80 (Saccharomyces cerevisiae [4]) [µM] | MIC80 (Saccharomyces cerevisiae [5]) [µM] | Ratio (Saccharomyces cerevisiae [6]) | Ratio (Saccharomyces cerevisiae [7]) | fold change (FC) (Candida albicans [8]) | fractional inhibitory concentration index (FICI) (Candida albicans [9]) | logP [10] | Ratio (Saccharomyces cerevisiae [11]) | fractional inhibitory concentration index (FICI) (Saccharomyces cerevisiae [12]) | inhibition (Candida albicans [13]) [%] | inhibition (Candida albicans [14]) [%] | MIC80 (Saccharomyces cerevisiae [15]) [µM]
C=C1CC[C@H]2[C@@H](/C=C(\C)C(=O)[C@@]3(O)C[C@H](C)[C@H](O)[C@@H]3[C@H]1OC(=O)c1cccc(C(F)(F)F)c1)C2(C)C | 0.5 | 0.52 | 1 | 982 (≈ 497 µg/mL) | 867 (≈ 439 µg/mL) | 1 | 0.87 | 52 | 1.3 | 3.41 | 0.99 | 2 | 25 | 70 | 988 (≈ 500 µg/mL)
CCC(=O)O[C@@H]1[C@@H]2[C@@H](OC(C)=O)[C@]3(CC[C@H]4[C@@H](/C=C(\C)C(=O)[C@@]2(OC(C)=O)C[C@@H]1C)C4(C)C)CO3 | 0.5 | 0.54 | 1 | 501 (≈ 246 µg/mL) | 498 (≈ 244 µg/mL) | 1 | 0.97 | 23 | 1.3 | 2.32 | 0.98 | 2 | 20 | 10 | 510 (≈ 250 µg/mL)
CCCC(=O)O[C@@H]1[C@@H]2[C@@H](OC(=O)CCC)[C@]3(CC[C@H]4[C@@H](/C=C(\C)C(=O)[C@@]2(OC(=O)CCC)C[C@@H]1C)C4(C)C)CO3 | 1 | 1.4 | 1 | 762 (≈ 427 µg/mL) | 801 (≈ 449 µg/mL) | 1 | 0.89 | – | 1.3 | 4.3 | 0.85 | 2 | 85 | 35 | 892 (≈ 500 µg/mL)
COc1ccc(C(=O)O[C@@H]2[C@@H]3[C@@H](OC(=O)c4ccc(OC)cc4)[C@]4(CC[C@H]5[C@@H](/C=C(\C)C(=O)[C@@]3(O)C[C@@H]2C)C5(C)C)CO4)cc1 | 1 | 1.4 | 1 | 776 (≈ 480 µg/mL) | 861 (≈ 533 µg/mL) | 1 | 1.06 | – | 1.3 | 4.51 | 0.95 | 2 | 80 | 10 | 809 (≈ 501 µg/mL)
C/C1=C\[C@@H]2[C@H](CC[C@]3(CO3)[C@H](OC(=O)c3ccc(C)cc3)[C@H]3[C@@H](OC(=O)c4ccc(C)cc4)[C@@H](C)C[C@]3(O)C1=O)C2(C)C | 1 | 1.4 | 1 | 789 (≈ 463 µg/mL) | 803 (≈ 471 µg/mL) | 1 | 0.94 | – | 1.3 | 5 | 0.92 | 2 | 25 | 30 | 853 (≈ 500 µg/mL)
C/C1=C\[C@@H]2[C@H](CC[C@]3(CO3)[C@H](O)[C@H]3[C@@H](O)[C@@H](C)C[C@]3(O)C1=O)C2(C)C | 1 | 1.4 | 1 | 2800 (≈ 981 µg/mL) | 2800 (≈ 981 µg/mL) | 1 | 4 | – | 1.3 | 1.91 | 4 | 2 | 85 | 30 | 714 (≈ 250 µg/mL)
